# Screening data deposited in PubChem by several laboratories.
# In the library only some 4% were active in any assay of this set; here they are far more common.
# KCNK3 block – human KCNK3 channel inhibition, primary screen | O14649 | B-score at 10 µM | CHO-KCNK3 thallium flux, FluxOR fluorescence; stronger effect = lower value | 340,000 tested, 0.84% active;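 active = B-score under library mean minus 4 SD, starting fluorescence ratio at most library mean plus 5 SD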;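 also: more negative B-score means stronger inhibition of thallium flux through KCNK3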
# PHOSPHO1 block – PHOSPHO1 (human) inhibition. inhibition, % at 13.3 µM. 290,000 tested, 1.1% active. recombinant PHOSPHO1, absorbance phosphatase assay; in the data active = inhibition above about 60%
# hERG rescue – compounds protecting human hERG from proarrhythmic drug block; CHO-hERG, FluxOR thallium flux, dofetilide IC70 present; 310,000 tested, 0.51% active; activation (rescue from dofetilide block), less the hit threshold, % at 10 µM; AID 1511;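 active = activation above the mean of controls blocked by dofetilide plus 5 SD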;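 also: thallium influx through hERG after potassium depolarization seen as dye fluorescence rise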
# KCNQ1 pot – potentiators or activators of human KCNQ1 potassium channel | P51787 | CHO-K1 KCNQ1, thallium flux FluxOR fluorescence; stronger effect = higher value | B-score at 10 µM | 310,000 tested, 0.35% active | AID 2648;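 active = fluorescence ratio B-score, a plate-corrected score, at least three library SD, with initial intensity B-score within 5 SD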
#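 Medium – assay buffer, equal DMSO in all wells · Material – CHO-K1 cell line with stable KCNQ1 potassium channel expression · Signal – kinetic FluxOR thallium fluorescence, 10-s 1-Hz baseline, 110-s post-stimulus read · Compound – single concentration per compound, DMSO matched to controls · Schedule – 37 °C overnight plating, 90-min dark dye load, 20-min compound pretreatment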
# KCNK9 block – inhibitors of human KCNK9 two-pore domain potassium channel. HEK293 KCNK9, FluxOR thallium flux fluorescence; stronger effect = lower value. B-score at 10 µM. 310,000 tested, 1.2% active;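 active = ratio B-score over 3 SD below the library mean, with starting fluorescence within 5 SD of its mean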;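 also: negative B-score means less thallium flux so channel inhibition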
# KCNQ1 block – inhibitors of human KCNQ1 potassium channel | 310,000 tested, 1.3% active | B-score at 10 µM | AID 2642 | CHO-K1 KCNQ1, FluxOR thallium flux fluorescence; stronger effect = higher value;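 active = compounds whose thallium flux B-score, printed positive for inhibition, exceeds three library SD while starting fluorescence stays within three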;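 also: channel opened by potassium depolarization with thallium stimulus after 20 min compound exposure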
# The depositor's hits bear a star; i = inactive; . = no result given.
SMILES,KCNK3 block,PHOSPHO1 block,hERG rescue,KCNQ1 pot,KCNK9 block,KCNQ1 block
COc1cc(-c2nc(C(=O)NC3CCN(Cc4ccccc4)CC3)cc3c2[nH]c2ccccc23)cc(OC)c1OC,i,34.3,-29.4,i,i,6*
O=C(NC(=S)N1CCc2ccccc21)c1ccccc1Cl,i,-141.1,31.1*,24*,i,i
COCc1cc(C)nc(N2CCN(Cc3ccccc3)CC2)c1C#N,i,78.3*,-1.8,i,i,i
COC(=O)c1cc2c(=O)c3ccccc3oc2nc1C,i,.,-3.8,i,i,i
COc1ccc([N+](=O)[O-])cc1NC(=O)COC(C)=O,i,64.7*,-7.1,i,i,i
Cc1ccc(NC(=O)COC(=O)[C@@H]2CCCN2C(=O)c2cccs2)cc1S(=O)(=O)N(C)C,i,29.7,-8.3,i,i,i
C/C(N)=C(/C#N)C(=O)CSc1nc2ccc(C)cc2[nH]1,i,71.5*,-12.3,i,i,i
O=C(N/N=C/c1cn(-c2ccccc2)nc1-c1ccc(F)cc1)c1ccc(Br)o1,-8.7*,22.9,-12.4,i,i,i
NC(=O)c1ccc(NC(=O)COC(=O)C2CC3C=CC2C3)cc1 (stereo unspecified),i,.,.,.,.,.
CSc1ncc(Cl)c(C(=O)Nc2ccc(NC(C)=O)cc2)n1,i,60.0*,-8.3,i,i,i
CCOC(=O)C1=C(COC(=O)/C=C/c2ccco2)NC(=O)NC1C (stereo unspecified),i,.,-11.7,i,i,i
Cc1cc(=O)[nH]c2ccc(S(=O)(=O)N3CCOCC3)cc12,i,72.8*,-6.0,i,i,i
O=C(O)c1nnn(-c2cccc(C(F)(F)F)c2)c1-c1ccccc1,i,37.7,-4.3,i,i,i
Cc1cc(=O)n2nc(N3CCCC(C(=O)NCCc4ccc(Cl)cc4)C3)sc2n1 (stereo unspecified),i,-6.3,-8.4,i,i,i
COc1ccc(C(C)n2c(C)c3c(C)nnc(C)c3c2C)cc1 (stereo unspecified),i,8.1,-16.8,i,i,i
Cc1ccc(C(=O)C2(C)C3c4cc(Br)ccc4OC(=O)C32C(=O)c2ccco2)cc1 (stereo unspecified),i,30.5,-6.8,i,-7.68*,i
CCN(N=O)[C@@H](Cc1ccccc1)CN(N=O)[C@@H](Cc1ccccc1)CN(C)N=O,i,34.6,-6.8,i,i,i
O=c1c2ccc(Cl)cc2nc(-c2ccc([N+](=O)[O-])cc2)n1O,i,7.3,6.7*,35*,i,i
Cc1cccc(NC(c2ccc(O)cc2)c2ccc3ccc(C)nc3c2O)n1 (stereo unspecified),i,63.0*,-18.5,i,i,i
C#CCSc1nccc(-c2nn(-c3ccc(C)cc3)ccc2=O)n1,i,80.9*,1.9,i,i,i
Cc1ccc(C(=O)OCC(=O)N(C)c2ccccc2)cc1C,i,16.0,-4.2,11*,i,i
Cc1ccc(NC(=O)CCCc2ccccc2)nc1,i,51.4,-16.4,i,i,6*
S=C(N/N=C/c1ccc(Br)cc1)N1CCCCC1,i,-71.8,-5.2,i,i,i
Cc1cc(C)cc(C(=O)/C=C2\NC(=O)CS2)c1,i,10.7,4.0,i,i,i
CCOC(=O)C1=CC(=O)CC(C)(C)O1,i,.,.,.,.,.
COc1ccc(N2CCN(C(=O)c3nc4nc(C)cc(C)n4n3)CC2)cc1,i,20.2,-15.2,i,i,i
O=S(=O)(NCc1ccccn1)c1ccc2c(c1)OCCO2,i,-21.3,-2.3,i,i,i
O=C(COc1ccccc1)Nn1cnc2ccccc21,i,96.8*,-7.6,i,i,i
CN(C)CCN(Cc1ccccc1)c1ccnc(N(C)C)c1C#N,i,-6.6,-11.2,i,i,i
